Screening results deposited in PubChem by Sanford-Burnham Center for Chemical Genomics.
Most compounds without a hit are left out; they make up all but 0.77% or so of the library.
bIAP act: increases bovine intestinal alkaline phosphatase activity; purified bovine IAP, CDP-star luminescence, 30 min; hits give high values; fold of DMSO-control signal, blank-subtracted; activation factor at 20 µM; 200,000 compounds, 0.17% hits; AID 1016;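 active = activation factor of 2 or more at 20 µM, a signal rise over negative controls twice the positive control's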
mIAP block: mouse IAP inhibition. purified mouse IAP, CDP-Star luminescence, 30 min. inhibition, % at 10 µM. 330,000 compounds, 0.2% hits;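 active = inhibition of at least 40% at 10 µM in the primary screen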;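 note: plate controls were DMSO with enzyme for no effect and no enzyme wells for full effect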
mIAP activ: increases mouse intestinal alkaline phosphatase activity; muIAP, CDP-Star luminescence, 30 min; hits give high values; 1 = vehicle-only enzyme signal, 0 = enzyme-free wells; activation factor at 10 µM; 330,000 compounds, 0.24% hits; AID 2805;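 active = activation factor of at least 2 at 20 µM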
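Assay system: mouse IAP enzyme; reagent: chemiluminescent substrate CDP-Star; dosing: test compounds delivered from DMSO solution; schedule: 30 min at room temperature; measured by: luminescence from enzymatic CDP-Star hydrolysis; controls: DMSO-only wells and no-enzyme negative control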
hIAP block: blocks human intestinal alkaline phosphatase; purified IAP, CDP-Star luminescence, 30 min; P09923; 330,000 compounds, 0.12% hits; inhibition, % at 10 µM;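 active = inhibition reaching a set limit with compound at 10 µM in the primary screen, cut at about 35% in these data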;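 note: plate controls were DMSO wells with enzyme for no effect and no-enzyme buffer wells for full effect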
Target sequence (P09923 whole entry, looked up): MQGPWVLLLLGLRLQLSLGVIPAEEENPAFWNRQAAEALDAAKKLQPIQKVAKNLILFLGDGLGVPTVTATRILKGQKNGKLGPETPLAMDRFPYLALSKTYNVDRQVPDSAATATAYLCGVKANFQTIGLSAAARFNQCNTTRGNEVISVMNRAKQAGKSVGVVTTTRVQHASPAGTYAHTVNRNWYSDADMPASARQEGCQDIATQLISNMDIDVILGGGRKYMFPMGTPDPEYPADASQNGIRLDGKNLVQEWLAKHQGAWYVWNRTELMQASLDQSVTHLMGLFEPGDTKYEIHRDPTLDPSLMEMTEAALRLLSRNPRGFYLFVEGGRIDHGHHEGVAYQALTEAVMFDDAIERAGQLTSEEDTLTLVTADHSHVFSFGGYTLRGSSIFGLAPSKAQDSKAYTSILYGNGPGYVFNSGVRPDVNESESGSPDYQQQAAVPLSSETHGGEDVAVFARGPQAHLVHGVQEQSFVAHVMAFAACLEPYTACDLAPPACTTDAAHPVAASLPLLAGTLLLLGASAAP
hIAP activ: human IAP activation; P09923; purified human IAP, CDP-Star luminescence, 30 min; hits give high values; 1 = vehicle-only enzyme, 0 = enzyme-free background; activation factor at 10 µM; 330,000 compounds, 0.16% hits; AID 2524;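 active = activation factor of the enzyme at least 2-fold when tested at 20 µM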
bIAP inh: blocks bovine intestinal alkaline phosphatase activity; purified bovine IAP, CDP-star luminescence, 30 min; inhibition, % at 20 µM; 190,000 tested, under 10 active; AID 1019;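 active = over 50% inhibition of intestinal alkaline phosphatase at 20 µM in the single-dose screen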
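Incubation: 30 min reaction at room temperature / Material: purified bovine intestinal alkaline phosphatase (IAP) enzyme / Input: enzyme at 1/65,000,000 dilution / Dosing: 20 µM single dose / Signal: CDP-star luminescence signal / Reagent: CDP-star chemiluminescent phosphatase substrate, 30 µM final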
* hit, by the source's call.

How did COC(=O)c1cccc(NC(=O)Nc2ccc(Cl)cc2)c1 do in these assays?
mIAP block: -123; mIAP activ: 2.2*; hIAP block: 0; hIAP activ: 1

What do the screens show for `O=C(CCNS(=O)(=O)c1ccc2[nH]c(=O)oc2c1)NCc1ccccc1`?
mIAP block: 10; mIAP activ: 0.91; hIAP block: 11; hIAP activ: 0.89

Results for O=C(Cc1ccc(Br)cc1)Nc1nc2ccccc2[nH]1 ?
mIAP block: 3; mIAP activ: 0.97; hIAP block: -56; hIAP activ: 1.6

How did O=C(c1cnn2c(C(F)(F)F)cc(-c3ccc(Br)cc3)nc12)N1CCOCC1 do in these assays?
bIAP act: 1; bIAP inh: -1

How did Cc1ccc(SCC(=O)Nc2ccc(N3CCN(C)CC3)c(F)c2)c(C)c1 do in these assays?
bIAP act: 1.3; mIAP block: 42*; mIAP activ: 0.58; hIAP block: -3; hIAP activ: 1; bIAP inh: -28

How did COc1ccc(CCNC(=O)CSc2cn(Cc3cccc(C)c3)c3ccccc23)cc1OC do in these assays?
bIAP act: 0.9; mIAP block: -125; mIAP activ: 2.2*; hIAP block: 7; hIAP activ: 0.93; bIAP inh: 13

How did CC(C)CNC(=S)Nc1ccc(Oc2ccccc2)cc1 do in these assays?
bIAP act: 0.9; mIAP block: -116; mIAP activ: 2.2*; hIAP block: 7; hIAP activ: 0.93; bIAP inh: 5

Results for COc1ccc(S(=O)(=O)NC(C)CCc2ccccc2)cc1 (centres undefined) ?
bIAP act: 0.8; mIAP block: 0; mIAP activ: 1; hIAP block: -8; hIAP activ: 1.1; bIAP inh: 20

Results for CC(C)c1ccc(NC(=O)NC2CC3CCC(C2)N3Cc2cccs2)cc1 (centres undefined) ?
bIAP act: 0.8; mIAP block: -20; mIAP activ: 1.2; hIAP block: -13; hIAP activ: 1.1; bIAP inh: 20

What do the screens show for `COc1ccc(CN(CC(=O)NCc2ccccc2)C(=O)CCC(=O)Nc2nccs2)cc1`?
mIAP block: -5; mIAP activ: 1; hIAP block: -1; hIAP activ: 1

Results for Cc1ccc2nc(NCc3ccccc3)[nH]c2c1 ?
bIAP act: 2.8*; bIAP inh: -177

How did Cc1cccc(C(=O)NNc2ncnc3c2cnn3C)c1 do in these assays?
bIAP act: 1.5; mIAP block: 0; mIAP activ: 1; hIAP block: -113; hIAP activ: 2.1*; bIAP inh: -48

What do the screens show for `NC(=O)CC(NC(=O)c1cccc(Br)c1)c1ccc(NC2CCCCCCC2)c([N+](=O)[O-])c1` (centres undefined)?
mIAP block: 8; mIAP activ: 0.92; hIAP block: 2; hIAP activ: 0.97

What do the screens show for `COc1cc2c(cc1OC)C(C)N(C(=O)Nc1ccccc1)CC2` (centres undefined)?
mIAP block: 2; mIAP activ: 0.98; hIAP block: 6; hIAP activ: 0.94

What do the screens show for `c1ccc(-c2c(-c3ccccc3)n(Cc3ccco3)c3ncnc(NCCCn4ccnc4)c23)cc1`?
bIAP act: 49*; mIAP block: -7; mIAP activ: 1.1; hIAP block: 3; hIAP activ: 0.97; bIAP inh: inactive

Results for Cc1cc([N+](=O)[O-])nn1CC(=O)Nc1ccc(F)cc1 ?
bIAP act: 1; mIAP block: -1; mIAP activ: 1; hIAP block: 1; hIAP activ: 0.99; bIAP inh: 0

Results for FC(F)Oc1ccc(NC(=S)NC2CCCCCCC2)cc1 ?
mIAP block: -164; mIAP activ: 2.6*; hIAP block: -13; hIAP activ: 1.1

How did CCc1ccccc1NC(=S)NC1CC2CCCC(C1)N2Cc1cccs1 (centres undefined) do in these assays?
bIAP act: 1.4; mIAP block: -140; mIAP activ: 2.4*; hIAP block: 7; hIAP activ: 0.93; bIAP inh: -43

What do the screens show for `C[C@@H]1CN([C@@H](C)CO)C(=O)c2cc(NC(=O)Nc3ccccc3)ccc2O[C@H]1CN(C)C(=O)Nc1cccc2ccccc12`?
mIAP block: -167; mIAP activ: 2.7*; hIAP block: -12; hIAP activ: 1.1

Results for Cn1c(=O)[nH]c(=O)c2c1nc(N1CCCCCC1)n2CCCSc1nc2ccccc2o1 ?
bIAP act: 6.8*; mIAP block: -9; mIAP activ: 1.1; hIAP block: -1; hIAP activ: 1; bIAP inh: inactive

Results for O=C(/C=C/c1ccc(O)c(O)c1)c1ccccc1O ?
mIAP block: 32; mIAP activ: 0.68; hIAP block: 70*; hIAP activ: 0.3

Results for CC(C)c1nc(SCc2c(F)cccc2Cl)c2c(=O)n(C)c(=O)n(C)c2n1 ?
bIAP act: 0.9; mIAP block: 11; mIAP activ: 0.89; hIAP block: 8; hIAP activ: 0.92; bIAP inh: 6

Results for CC(=O)N/C(=C/c1ccc2c(c1)OCO2)C(=O)NCCO ?
bIAP act: 1.1; mIAP block: -1; mIAP activ: 1; hIAP block: -7; hIAP activ: 1.1; bIAP inh: -7

Results for N#CC(C#N)=C1C=C2C=C(N3CCCCC3)CCC2CC1 (centres undefined) ?
bIAP act: 1.5; bIAP inh: -51

How did Cc1nn(Cc2ccc(Cl)cc2Cl)c(C)c1NC(=O)NC12CC3CC(CC(C3)C1)C2 do in these assays?
bIAP act: 1.3; mIAP block: -112; mIAP activ: 2.1*; hIAP block: 12; hIAP activ: 0.88; bIAP inh: -34

What do the screens show for `CCC(NC(=O)Nc1cc(OC)c(OC)c(OC)c1)(C(F)(F)F)C(F)(F)F`?
bIAP act: 1.1; mIAP block: -110; mIAP activ: 2.1*; hIAP block: 6; hIAP activ: 0.94; bIAP inh: -12

Results for O=[N+]([O-])c1cc(-c2ncccn2)cs1 ?
bIAP act: 2.5*; mIAP block: 3; mIAP activ: 0.97; hIAP block: -1; hIAP activ: 1; bIAP inh: -146

How did COc1cccc(CNc2ccc(S(=O)(=O)N3CCCC3)cn2)c1 do in these assays?
mIAP block: -7; mIAP activ: 1.1; hIAP block: 0; hIAP activ: 1

What do the screens show for `NNC(=O)C1CC(O)CN1S(=O)(=O)c1ccc2ccccc2c1` (centres undefined)?
mIAP block: 0; mIAP activ: 1; hIAP block: -4; hIAP activ: 1
